Test results published in ChEMBL document CHEMBL5724801, “EUbOPEN Chemogenomics Library - Multiplex” (2024).
Several values for one entry are separate records, joined by “and”; a condition that tells them apart may be missing. Equal values may be shown once.

System: U2OS
Experiment: Multiplex assay against U2OS
Type: toxicity, cell-based
Conditions: human
Summary of the method: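 Four dyes were applied at seeding to live cells: Hoechst33342, BioTracker Green Microtubule Cytoskeleton Dye, MitoTracker Red and Annexin V Alexa Fluor 680. Imaging after compound addition used a CQ1 microscope at 37°C and 5% CO2. CellPathfinder machine-learning gating then sorted cells into Hoechst high-intensity objects or normal cells, normal cells into healthy, pyknosed or fragmented nuclei, and pyknosed cells into mitotic or apoptotic, with tubulin, mitochondrial-mass and membrane-permeability phenotypes given as per cents of healthy-nucleus cells.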

[1] = 12 h, 1 µM, compound concentration 1 uM
[2] = 12 h, 10 µM, compound concentration 10 uM
[3] = 24 h, 1 µM, compound concentration 1 uM
[4] = 24 h, 10 µM, compound concentration 10 uM
[5] = 48 h, 1 µM, compound concentration 1 uM
[6] = 48 h, 10 µM, compound concentration 10 uM

SMILES: CN(C)C/C=C/C(=O)Nc1ccc(C(=O)N2CCCC(Nc3ncc(Cl)c(-c4c[nH]c5ccccc45)n3)C2)cc1 (configuration not stated)
- Population Apoptotic (%) [1]: 77% and 83%
- Population Fragmented Nuclei (%) [1]: 31% and 18%
- Population Healthy Nuclei (%) [1]: 60% and 77%
- Population Hoechst High Intensity Objects (%) [1]: 2% and 0%
- Population Membrane Permeable-Phenotype (%) [1]: 5% and 6%
- Population Mitochondria Different-Phenotype (%) [1]: 3% and 5%
- Population Mitotic Cells (%) [1]: 22% and 16%
- Population Normal (%) [1]: 97% and 99%
- Population Pyknosed Nuclei (%) [1]: 8% and 4%
- Population Tubulin-Different-Phenotype (%) [1]: 4% and 8%
- Total Cell Count [1]: 228 and 139
- Population Apoptotic (%) [2]: 80% and 75%
- Population Fragmented Nuclei (%) [2]: 31% and 25%
- Population Healthy Nuclei (%) [2]: 47% and 54%
- Population Hoechst High Intensity Objects (%) [2]: 5% and 2%
- Population Membrane Permeable-Phenotype (%) [2]: 33% and 23%
- Population Mitochondria Different-Phenotype (%) [2]: 40% and 42%
- Population Mitotic Cells (%) [2]: 20% and 25%
- Population Normal (%) [2]: 94% and 97%
- Population Pyknosed Nuclei (%) [2]: 20%
- Population Tubulin-Different-Phenotype (%) [2]: 49% and 37%
- Total Cell Count [2]: 233 and 121
- Population Apoptotic (%) [3]: 93% and 100%
- Population Fragmented Nuclei (%) [3]: 34% and 21%
- Population Healthy Nuclei (%) [3]: 53% and 67%
- Population Hoechst High Intensity Objects (%) [3]: 2% and 0%
- Population Membrane Permeable-Phenotype (%) [3]: 7% and 8%
- Population Mitochondria Different-Phenotype (%) [3]: 2%
- Population Mitotic Cells (%) [3]: 6% and 0%
- Population Normal (%) [3]: 97% and 99%
- Population Pyknosed Nuclei (%) [3]: 11%
- Population Tubulin-Different-Phenotype (%) [3]: 6% and 5%
- Total Cell Count [3]: 271 and 164
- Population Apoptotic (%) [4]: 87% and 97%
- Population Fragmented Nuclei (%) [4]: 39% and 31%
- Population Healthy Nuclei (%) [4]: 35%
- Population Hoechst High Intensity Objects (%) [4]: 9% and 5%
- Population Membrane Permeable-Phenotype (%) [4]: 22% and 21%
- Population Mitochondria Different-Phenotype (%) [4]: 33% and 28%
- Population Mitotic Cells (%) [4]: 12% and 2%
- Population Normal (%) [4]: 90% and 94%
- Population Pyknosed Nuclei (%) [4]: 25% and 32%
- Population Tubulin-Different-Phenotype (%) [4]: 29% and 17%
- Total Cell Count [4]: 239 and 135
- Population Apoptotic (%) [5]: 94% and 96%
- Population Fragmented Nuclei (%) [5]: 29% and 10%
- Population Healthy Nuclei (%) [5]: 60% and 77%
- Population Hoechst High Intensity Objects (%) [5]: 3%
- Population Membrane Permeable-Phenotype (%) [5]: 10% and 3%
- Population Mitochondria Different-Phenotype (%) [5]: 3%
- Population Mitotic Cells (%) [5]: 5% and 3%
- Population Normal (%) [5]: 96%
- Population Pyknosed Nuclei (%) [5]: 10% and 12%
- Population Tubulin-Different-Phenotype (%) [5]: 5% and 3%
- Total Cell Count [5]: 339 and 221
- Population Apoptotic (%) [6]: 100%
- Population Fragmented Nuclei (%) [6]: 50%
- Population Healthy Nuclei (%) [6]: 17% and 18%
- Population Hoechst High Intensity Objects (%) [6]: 15% and 9%
- Population Membrane Permeable-Phenotype (%) [6]: 47% and 26%
- Population Mitochondria Different-Phenotype (%) [6]: 27% and 19%
- Population Mitotic Cells (%) [6]: 0%
- Population Normal (%) [6]: 84% and 90%
- Population Pyknosed Nuclei (%) [6]: 32% and 31%
- Population Tubulin-Different-Phenotype (%) [6]: 38% and 23%
- Total Cell Count [6]: 251 and 157

SMILES: COc1cc2nc(N3CCN(C(=O)COc4c(OC)cccc4C(C)C)CC3)nc(N)c2cc1OC.Cl.Cl
- Population Apoptotic (%) [1]: 67% and 33%
- Population Fragmented Nuclei (%) [1]: 21% and 10%
- Population Healthy Nuclei (%) [1]: 66% and 84%
- Population Hoechst High Intensity Objects (%) [1]: 3% and 2%
- Population Membrane Permeable-Phenotype (%) [1]: 10%
- Population Mitochondria Different-Phenotype (%) [1]: 5% and 6%
- Population Mitotic Cells (%) [1]: 32% and 66%
- Population Normal (%) [1]: 96% and 97%
- Population Pyknosed Nuclei (%) [1]: 11% and 4%
- Population Tubulin-Different-Phenotype (%) [1]: 6%
- Total Cell Count [1]: 256 and 136
- Population Apoptotic (%) [2]: 55% and 66%
- Population Fragmented Nuclei (%) [2]: 30% and 19%
- Population Healthy Nuclei (%) [2]: 43% and 48%
- Population Hoechst High Intensity Objects (%) [2]: 3% and 0%
- Population Membrane Permeable-Phenotype (%) [2]: 60% and 54%
- Population Mitochondria Different-Phenotype (%) [2]: 55% and 65%
- Population Mitotic Cells (%) [2]: 44% and 33%
- Population Normal (%) [2]: 96% and 99%
- Population Pyknosed Nuclei (%) [2]: 25% and 32%
- Population Tubulin-Different-Phenotype (%) [2]: 75% and 68%
- Total Cell Count [2]: 233 and 151
- Population Apoptotic (%) [3]: 84% and 80%
- Population Fragmented Nuclei (%) [3]: 21% and 15%
- Population Healthy Nuclei (%) [3]: 67% and 77%
- Population Hoechst High Intensity Objects (%) [3]: 3% and 0%
- Population Membrane Permeable-Phenotype (%) [3]: 6% and 10%
- Population Mitochondria Different-Phenotype (%) [3]: 8% and 7%
- Population Mitotic Cells (%) [3]: 15% and 20%
- Population Normal (%) [3]: 96% and 99%
- Population Pyknosed Nuclei (%) [3]: 11% and 6%
- Population Tubulin-Different-Phenotype (%) [3]: 4% and 5%
- Total Cell Count [3]: 297 and 154
- Population Apoptotic (%) [4]: 76% and 87%
- Population Fragmented Nuclei (%) [4]: 30% and 20%
- Population Healthy Nuclei (%) [4]: 36% and 40%
- Population Hoechst High Intensity Objects (%) [4]: 9% and 12%
- Population Membrane Permeable-Phenotype (%) [4]: 40% and 49%
- Population Mitochondria Different-Phenotype (%) [4]: 49% and 50%
- Population Mitotic Cells (%) [4]: 24% and 12%
- Population Normal (%) [4]: 90% and 87%
- Population Pyknosed Nuclei (%) [4]: 33% and 39%
- Population Tubulin-Different-Phenotype (%) [4]: 50% and 60%
- Total Cell Count [4]: 246 and 185
- Population Apoptotic (%) [5]: 83% and 75%
- Population Fragmented Nuclei (%) [5]: 20% and 16%
- Population Healthy Nuclei (%) [5]: 70% and 72%
- Population Hoechst High Intensity Objects (%) [5]: 2% and 3%
- Population Membrane Permeable-Phenotype (%) [5]: 6% and 7%
- Population Mitochondria Different-Phenotype (%) [5]: 6%
- Population Mitotic Cells (%) [5]: 16% and 25%
- Population Normal (%) [5]: 97% and 96%
- Population Pyknosed Nuclei (%) [5]: 8% and 11%
- Population Tubulin-Different-Phenotype (%) [5]: 4% and 6%
- Total Cell Count [5]: 441 and 225
- Population Apoptotic (%) [6]: 88% and 93%
- Population Fragmented Nuclei (%) [6]: 40% and 24%
- Population Healthy Nuclei (%) [6]: 21% and 23%
- Population Hoechst High Intensity Objects (%) [6]: 31% and 32%
- Population Membrane Permeable-Phenotype (%) [6]: 13% and 27%
- Population Mitochondria Different-Phenotype (%) [6]: 30% and 10%
- Population Mitotic Cells (%) [6]: 11% and 6%
- Population Normal (%) [6]: 68% and 67%
- Population Pyknosed Nuclei (%) [6]: 38% and 51%
- Population Tubulin-Different-Phenotype (%) [6]: 13% and 24%
- Total Cell Count [6]: 296 and 180
